According to ChEMBL document CHEMBL1123747, “N-methyl derivatives of the 5-HT2 agonist 1-(4-bromo-2,5-dimethoxyphenyl)-2-aminopropane” (J Med Chem, 1987):

Assays:
Type in all cases: functional
[1] = species on record: Rattus norvegicus; test: The compound was tested for effective dose ( ED 50) against stimulus generation with rats trained to discriminate (R) (-)-DOB from saline.
How it was run: (§1)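 Male Sprague-Dawley rats (n = 6) on a two-lever operant task for sweetened milk, VI 15-s schedule. Trained to discriminate 0.2 mg/kg ip training drug from 1.0 mL/kg 0.9% saline, 15 min pre-session. Test doses were given ip in random order to groups of 3–6, with 15-min pretreatment and a 2.5-min extinction session. ED50 was calculated from dose-response data.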

[2] = species on record: Rattus norvegicus; test: The number of animals responding per number of animals receiving the drug(4/4) in the stimulus-generation studies was calculated at dose 1.1 mg / kg
How it was run: (§2)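 Male Sprague-Dawley rats were trained to discriminate 0.2 mg/kg ip training drug from saline (two levers, VI 15-s, milk reward). Test doses were given ip 15 min pre-session in random order to groups of 3–6. In the 2.5-min extinction session, rats making fewer than five total responses were counted as disrupted. N is animals responding over animals dosed.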

[3] = species on record: Rattus norvegicus; test: The mean responses per minute during the 2.5 min extinction session in the stimulus-generation studies was calculated at dose 0.7 mg / kg
How it was run: (§3)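 Rats were trained on a two-lever drug-versus-saline discrimination (0.2 mg/kg ip training dose, VI 15-s, food reward). Challenge doses were given ip 15 min before a 2.5-min extinction test, in random order, to groups of 3–6 rats, with at least three training sessions between tests. Response rate is responses per minute over the extinction session.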

[4] = species on record: Rattus norvegicus; test: The number of responses made on the (R)(-)-DOB appropriate level, generation studies was calculated at dose 0.4 mg / kg
How it was run: (§4)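 Male Sprague-Dawley rats (n = 6) were trained on a two-lever operant task for sweetened-milk reward to discriminate 0.2 mg/kg (R)-(-)-DOB-HCl ip from 1.0 mL/kg 0.9% saline, with a VI 15-s schedule and 15-min sessions. Test doses were given ip 15 min before a 2.5-min extinction session, in random order, to groups of 3-6 rats. Read-out was % drug-lever responses; fewer than five total responses counted as disrupted.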

[5] = species on record: Rattus norvegicus; test: The number of responses made on the (R)(-)-DOB appropriate level, generation studies was calculated at dose 0.2 mg / kg; how it was run: as §4
[6] = species on record: Rattus norvegicus; test: The mean responses per minute during the 2.5 min extinction session in the stimulus-generation studies was calculated at dose 1.1 mg / kg; how it was run: as §3
[7] = species on record: Rattus norvegicus; test: The mean responses per minute during the 2.5 min extinction session in the stimulus-generation studies was calculated at dose 0.2 mg / kg; how it was run: as §3
[8] = species on record: Rattus norvegicus; test: The number of responses made on the (R)(-)-DOB appropriate level, generation studies was calculated at dose 0.7 mg / kg; how it was run: as §4
[9] = species on record: Rattus norvegicus; test: The number of animals responding per number of animals receiving the drug(3/4) in the stimulus-generation studies was calculated at dose 0.4 mg / kg; how it was run: as §2
[10] = species on record: Rattus norvegicus; test: The mean responses per minute during the 2.5 min extinction session in the stimulus-generation studies was calculated at dose 0.4 mg / kg; how it was run: as §3
[11] = species on record: Rattus norvegicus; test: The number of animals responding per number of animals receiving the drug(3/3) in the stimulus-generation studies was calculated at dose 0.2 mg / kg; how it was run: as §2
[12] = species on record: Rattus norvegicus; test: The number of responses made on the (R)(-)-DOB appropriate level, generation studies was calculated at dose 1.1 mg / kg; how it was run: as §4
[13] = species on record: Rattus norvegicus; test: The number of animals responding per number of animals receiving the drug(3/3) in the stimulus-generation studies was calculated at dose 0.7 mg / kg; how it was run: as §2
[14] = species on record: Rattus norvegicus; test: The number of responses made on the (R)(-)-DOB appropriate level, generation studies was calculated at dose 0.20 mg / kg; conditions: dose 0.2 mg / kg; how it was run: as §4
[15] = species on record: Rattus norvegicus; test: The mean responses per minute during the 2.5 min extinction session in the stimulus-generation studies was calculated at dose 0.20 mg / kg; conditions: dose 0.2 mg / kg; how it was run: as §3
[16] = species on record: Rattus norvegicus; test: The number of responses made on the (R)(-)-DOB appropriate level, generation studies was calculated at dose 0.10 mg / kg; conditions: dose 0.1 mg / kg; how it was run: as §4
[17] = species on record: Rattus norvegicus; test: The mean responses per minute during the 2.5 min extinction session in the stimulus-generation studies was calculated at dose 0.03 mg / kg; how it was run: as §3
[18] = species on record: Rattus norvegicus; test: The number of animals responding per number of animals receiving the drug (5/5)in the stimulus-generation studies was calculated at dose 0.05 mg / kg; how it was run: as §2
[19] = species on record: Rattus norvegicus; test: The number of responses made on the (R)(-)-DOB appropriate level, generation studies was calculated at dose 0.05 mg / kg; how it was run: as §4
[20] = species on record: Rattus norvegicus; test: 1 The compound was tested for effective dose ( ED 50) against stimulus generation with rats trained to discriminate (R) (-)-DOB from saline.; how it was run: as §1
[21] = species on record: Rattus norvegicus; test: The number of animals responding per number of animals receiving the drug(5/5) in the stimulus-generation studies was calculated at dose 0.03 mg / kg; how it was run: as §4
[22] = species on record: Rattus norvegicus; test: The number of responses made on the (R)(-)-DOB appropriate level, generation studies was calculated at dose 0.01 mg / kg; how it was run: as §4
[23] = species on record: Rattus norvegicus; test: The number of animals responding per number of animals receiving the drug (4/4)in the stimulus-generation studies was calculated at dose 0.20 mg / kg; conditions: dose 0.2 mg / kg; how it was run: as §2
[24] = species on record: Rattus norvegicus; test: The number of animals responding per number of animals receiving the drug(4/4)in the stimulus-generation studies was calculated at dose 0.10 mg / kg; conditions: dose 0.1 mg / kg; how it was run: as §4
[25] = species on record: Rattus norvegicus; test: The mean responses per minute during the 2.5 min extinction session in the stimulus-generation studies was calculated at dose 0.05 mg / kg; how it was run: as §3
[26] = species on record: Rattus norvegicus; test: The mean responses per minute during the 2.5 min extinction session in the stimulus-generation studies was calculated at dose 0.01 mg / kg; how it was run: as §3
[27] = species on record: Rattus norvegicus; test: The number of responses made on the (R)(-)-DOB appropriate level, generation studies was calculated at dose 0.03 mg / kg; how it was run: as §4
[28] = species on record: Rattus norvegicus; test: The number of animals responding per number of animals receiving the drug(4/4) in the stimulus-generation studies was calculated at dose 0.01 mg / kg; how it was run: as §2
[29] = species on record: Rattus norvegicus; test: The mean responses per minute during the 2.5 min extinction session in the stimulus-generation studies was calculated at dose 0.10 mg / kg; conditions: dose 0.1 mg / kg; how it was run: as §3

COc1cc(C[C@H](C)N)c(OC)cc1Br
ED50 [1]: 0.56 mg/kg | No. of animals responding/animals receiving drug [2]: 4 | Response rate [3]: 10.8 | Responding [4]: 48% | Responding [5]: 3% | Response rate [6]: 10.8 | Response rate [7]: 12 | Responding [8]: 63% | No. of animals responding/animals receiving drug [9]: 3 | Response rate [10]: 10.5 | No. of animals responding/animals receiving drug [11]: 3 | Responding [12]: 82% | No. of animals responding/animals receiving drug [13]: 3

COc1cc(C[C@@H](C)N)c(OC)cc1Br
Responding [14]: 98% | Response rate [15]: 12.3 | Responding [16]: 64% | Response rate [17]: 11.8 | No. of animals responding/animals receiving drug [18]: 5 | Responding [19]: 58% | ED50 [20]: 0.05 mg/kg | No. of animals responding/animals receiving drug [21]: 5 | Responding [22]: 5% | No. of animals responding/animals receiving drug [23]: 4 | No. of animals responding/animals receiving drug [24]: 4 | Response rate [25]: 12 | Response rate [26]: 12.5 | Responding [27]: 21% | No. of animals responding/animals receiving drug [28]: 4 | Response rate [29]: 10.8
